High-throughput results from PubChem.
A1 inh = inhibitors of the anti-apoptotic protein A1, read as caspase activation; MEF A1-2A-BIM cells, Caspase-Glo 3/7 luminescence, 3 h; percent of clofoctol response, vehicle zero; AID 2462; caspase activation, % (test concentration not listed); 330,000 compounds, 0.066% hits;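 active = over half of replicate activation scores above 10%, or exactly half above 10 with the replicate mean above 10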
STK33 inh = inhibitors of human STK33 kinase; inhibition, % at 10 µM; Q9BYT3; purified STK33, MBP phosphorylation, ADP-Glo luminescence; 320,000 compounds, 0.073% hits;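 active = inhibition at or above 25%, using the most active replicate where run in duplicate; inactive = inhibition below 25%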
Target sequence (Q9BYT3 whole entry, looked up): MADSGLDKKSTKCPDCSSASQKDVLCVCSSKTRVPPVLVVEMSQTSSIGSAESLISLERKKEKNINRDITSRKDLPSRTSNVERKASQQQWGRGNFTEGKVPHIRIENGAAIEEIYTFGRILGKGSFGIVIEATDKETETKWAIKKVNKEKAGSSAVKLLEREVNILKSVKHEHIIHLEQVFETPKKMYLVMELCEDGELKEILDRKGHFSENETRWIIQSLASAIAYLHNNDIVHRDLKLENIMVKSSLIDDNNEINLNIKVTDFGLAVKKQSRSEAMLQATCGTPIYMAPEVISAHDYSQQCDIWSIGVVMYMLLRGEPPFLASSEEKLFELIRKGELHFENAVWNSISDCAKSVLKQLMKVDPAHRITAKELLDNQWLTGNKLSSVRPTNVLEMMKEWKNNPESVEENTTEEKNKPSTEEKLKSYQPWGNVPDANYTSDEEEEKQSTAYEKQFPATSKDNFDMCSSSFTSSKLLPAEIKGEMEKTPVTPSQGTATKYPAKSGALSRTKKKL
GSK3beta inhib = human GSK3beta kinase inhibition. activity score (negative = inhibition), % at 10 µM. 300,000 compounds, 0.038% hits. P49841. GST-GSK3beta kinase, ADP-Glo luminescence, 60 min; hits give low values;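 active = more than half of replicate wells score below -50%, meaning over 50% inhibition versus plate controls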;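 note: 0% = median DMSO wells and -100% = median GW8510 positive control wells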
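Assay system: GST-fused GSK3beta enzyme, cell-free / Medium: Tris pH 7.5 buffer with MgCl2, DTT, BSA, heparin / Also added: peptide substrate plus 25 µM ATP (final) / Compound: 10 µM single point / Timing: kinase reaction with compound 60 min at room temperature / Detection: ADP-Glo luminescence / Benchmarks: DMSO neutral wells and GW8510 at 20 µM as positive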
proCasp3 act = activators of human procaspase-3; AID 463141; 330,000 compounds, 0.11% hits; P42574; recombinant procaspase-3 D3A, Ac-DEVD-pNA absorbance 405 nm; activation, % at 8.5 µM;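 active = activation above the mean of all tested compounds plus 3 SD, cut at about 21% in these data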;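 note: 0% = DMSO alone and 100% = DMSO wells spiked with extra 5 µM PC-3 D3A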
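Assay system: Procaspase-3 D3A mutant, all three cleavage aspartates alanine. Buffer or medium: Zinc-free HEPES saline buffer with Triton X-100. Times: 1 h compound preincubation, 2 h substrate hydrolysis at 25 °C. Measured by: 405 nm absorbance of p-nitroaniline, reads at 0 and 120 min. Read-out basis: percent activation relative to control range. Replicates: singlicate.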
proCasp7 act = activates human procaspase-7, counter-screen for procaspase-3 activators; P55210; recombinant procaspase-7, Ac-DEVD-pNA absorbance 405 nm; D23A/D198A/D206A triple mutant, cannot self-cleave; scale: DMSO 0, 5 µM enzyme 100; activation, % at 8.5 µM; 330,000 compounds, 0.093% hits; AID 463210;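 active = percent activation above the screen-wide mean plus 3 SD, cut at about 25% in these data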
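Detection: p-Nitroaniline absorbance at 405 nm, read at 0 and 120 min; system: Uncleavable procaspase-7 mutant enzyme; evaluation: % activation from two-timepoint absorbance difference, scaled to controls; times: 1 h enzyme–compound preincubation and 2 h substrate reaction, both 25 °C; buffer or medium: Zinc-free HEPES pH 7.4 with 300 mM NaCl, 0.01% Triton X-100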
GSK3A inh = blocks human GSK-3 alpha kinase; ADP-Glo luminescence, 60 min; 320,000 compounds, 0.1% hits; P49840; AID 2650; inhibition, % at 10 µM;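 active = more than half of replicates show inhibition above 20%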;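 note: GST-tagged GSK-3 alpha with peptide substrate and 25 µM ATP; 0% = DMSO neutral wells and 100% = GW8510 positive control wells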
* hit, by the source's call; nt = no result given. A selection: hits, their analogues and other compounds. The true share with any hit is near 0.38%.

SMILES | A1 inh | STK33 inh | GSK3beta inhib | proCasp3 act | proCasp7 act | GSK3A inh
C#CCOCCOCCOCCNc1nc(N2CCN(C(=O)CCCCCCCCCCNC(=O)[C@H](CCCCN)n3cc(C[C@@H](C)CC)nn3)CC2)nc(N2CCN(C(=O)CCCCCCCCCCNC(=O)[C@H](CCCN=C(N)N)n3cc(C[C@@H](C)CC)nn3)CC2)n1 | -0.7 | 29.2* | nt | -3.3 | 5.7 | 13.5
Cc1[nH]nc2c1C(c1ccc(N(C)C)cc1)C1=C(CC(C)(C)CC1=O)N2 (centres undefined) | 0.9 | 0.4 | -17.6 | 8.3 | -7.7 | 12.5
CCc1ccc(NC(=O)c2nc(S(=O)(=O)Cc3ccccc3)ncc2Cl)cc1 | 11.0* | -1.2 | -3.4 | -6.8 | -5.3 | 0.5
CCOC(=O)/C(=C\c1ccccc1)C(=O)c1cc(C(C)=O)c(Nc2ccccc2)s1 | -1.2 | -1.0 | -3.1 | 8.6 | 5.8 | -2.1
Nc1ccc(-c2nnnn2-c2ccc(N)cc2)cc1 | 2.3 | -0.2 | 0.0 | 3.8 | 9.1 | 1.9
COc1ccc(-c2nn(-c3ccccc3)cc2/C=N/O)cc1OC | 0.2 | 2.8 | -55.6* | 4.2 | 4.8 | 73.1*
CC(NC(=O)c1ccc(C(F)(F)F)cc1)C(c1ccccc1)N1CCOCC1 (centres undefined) | 0.8 | 0.8 | -0.5 | 7.9 | -1.2 | -0.1
CN(C)CCCNc1nc(N)c([N+](=O)[O-])c(NCCO)n1 | 0.2 | -0.1 | -25.4 | -10.5 | -10.9 | 50.0*
c1cncc(C2Nc3ccccc3-c3nc4ccccc4n32)c1 (centres undefined) | -0.2 | 39.4* | -1.2 | -2.3 | -1.7 | 9.8
Nc1nc(NCCCN2CCOCC2)nc(Nc2ccc(Cl)cc2)c1[N+](=O)[O-] | -0.3 | 1.0 | -26.7 | 2.7 | 12.7 | 56.7*
O=C(/C=C/c1ccccc1)NC1CCCc2ccccc21 (centres undefined) | 1.1 | -0.4 | 3.1 | 11.2 | 9.5 | -2.3
CC1(C)C[C@H](O)[C@]2(CO)[C@H](O)C[C@]3(C)C(=CCC4[C@@]5(C)CC[C@H](O)C(C)(C)C5CC[C@]43C)[C@@H]2C1 (some centres undefined) | 13.7* | -1.3 | nt | -2.6 | 1.2 | -1.5
C#CCOCCOCCOCCNc1nc(N2CCN(C(=O)CCCCCCCCCCNC(=O)[C@H](CO)n3cc(CCCCCN)nn3)CC2)nc(N2CCN(C(=O)CCCCCCCCCCNC(=O)[C@H](CCCN=C(N)N)n3cc(C[C@@H](C)CC)nn3)CC2)n1 | -0.9 | 20.8 | nt | -17.2 | 0.5 | 24.3
CCOC(=O)c1c2ccc(OCC(=O)NN)cc2n2ccccc12 | -0.3 | -0.1 | 1.0 | 5.0 | 6.2 | 0.7
O=C(NCc1ccccc1Cl)c1cccc2c1C(=O)c1ccc(-c3ccc(OC(F)(F)F)cc3)cc1S2(=O)=O | 10.4* | -0.6 | nt | -2.0 | 1.8 | -4.1
C#CCOCCOCCOCCNc1nc(N2CCN(C(=O)CCCCCCCCCCNC(=O)[C@H](CCCN=C(N)N)n3cc(C[C@@H](C)CC)nn3)CC2)nc(N2CCN(C(=O)CCCCCCCCCCNC(=O)[C@@H]([C@H](C)CC)n3cc(CCCCCN)nn3)CC2)n1 | -0.1 | 27.4* | nt | 2.4 | 6.5 | 15.3
CCC(C)Nc1nc(N)c([N+](=O)[O-])c(Nc2ccccc2OC)n1 (centres undefined) | -0.2 | 0.8 | -54.6* | -9.1 | 2.0 | 65.7*
COC(=O)c1ccc(OC(=O)CS(=O)c2ccccc2[N+](=O)[O-])cc1 (centres undefined) | 0.8 | 0.8 | 2.4 | 5.0 | -4.4 | 0.7
COc1cc(/C=C2\CCC/C(=C\c3ccc(O)c(OC)c3)C2=O)ccc1O | 0.9 | 1.7 | -0.4 | -1.9 | -6.8 | -3.8
CCOP(=O)(O)c1cccc(OCCOCCOc2cccc(P(=O)(O)OCC)c2)c1 | 0.4 | -0.7 | 1.1 | 4.9 | 0.7 | -3.9
c1ccc2c(c1)NC(c1ccncc1)n1c-2nc2ccccc21 (centres undefined) | 0.5 | -1.1 | -9.2 | 0.6 | 1.2 | -16.4
CCOC(=O)c1c2ccc(OCC(=O)N/N=C/c3ccc(C)cc3)cc2n2ccccc12 | 34.8* | 0.4 | 1.9 | -4.1 | 10.8 | nt
CC1CCN(S(=O)(=O)c2ccc(NC(=O)c3ccncc3)cc2)CC1 | -1.0 | -2.4 | 0.8 | 0.5 | 9.1 | -2.6
COc1ccc(C(CNC(=O)CN(C)S(=O)(=O)c2ccc(C)cc2)N2CCCC2)cc1 (centres undefined) | -0.3 | -1.8 | nt | 2.7 | 6.4 | -1.1
O=C(O)CCn1cc(/C=C\C(=O)c2ccc(Cl)cc2)c(-c2cccc(Br)c2)n1 | -0.2 | 14.9 | 0.5 | -6.5 | -2.5 | -3.1
SMILES | A1 inh | STK33 inh | GSK3beta inhib | proCasp3 act | proCasp7 act | GSK3A inh
Cc1ccsc1C1C2=C(CC(C)(C)CC2=O)Nc2ncnn21 (centres undefined) | 0.6 | -0.7 | -0.2 | 2.7 | 0.5 | 62.7*
Cc1[nH]nc2c1C(c1ccc(F)cc1)C1=C(CC(C)(C)CC1=O)N2 (centres undefined) | -0.1 | nt | -56.1* | -6.8 | 4.9 | 20.7
COc1ccccc1Nc1nc(NCC(C)C)nc(N)c1[N+](=O)[O-] | -0.7 | 1.0 | 2.1 | 1.2 | -0.2 | 41.8
CCn1c(C)nc2cc(C(=O)NNC(=O)[C@@H](NC(=O)c3cc(OC)cc(OC)c3)C(C)C)ccc21 | -0.3 | 0.5 | nt | 8.5 | 12.4 | -2.3
Cc1cc2nc3c(=O)n(CCc4ccccc4)c(=O)[nH]c3nc2cc1N | -0.6 | -1.2 | -0.6 | -25.3 | -22.1 | -0.4
Cc1ccc(-c2nn(CCC(=O)O)cc2/C=C\C(=O)c2ccc(Br)cc2)cc1 | 1.0 | 35.6* | 0.0 | -1.1 | 0.9 | 6.4
Nc1c(C(=O)O)ccc2c1C(=O)c1ccccc1C2=O | -0.1 | 52.3* | -20.8 | -1.0 | -5.8 | 58.2*
Cc1ccccc1NC(=O)C1CC(=O)N(Cc2ccccc2)C1 (centres undefined) | -0.1 | -2.4 | 4.1 | 5.7 | 7.1 | -1.3
COc1ccc(OC)c(NC(=O)c2csc(Cl)c2OC)c1 | 0.1 | 6.2 | -1.2 | 5.9 | -2.1 | 2.1
Nc1ccc2nn(-c3cccc4ccccc34)nc2c1 | 0.6 | 11.5 | 5.9 | 5.5 | 5.3 | 9.0
O=C(O)c1ccc(N=Cc2c(O)ccc3oc4c(c23)CCCC4)cc1 | -0.4 | 45.8* | 0.8 | -1.5 | 5.2 | 7.2
CCOc1ccc(N2C(=O)CC(N(Cc3ccco3)C(=O)CC)C2=O)cc1 (centres undefined) | -0.3 | -0.6 | 2.1 | 5.5 | -6.0 | -1.3
CCn1c(/C=C2\C(=O)Nc3ccccc32)nc2ccccc2c1=O | 0.4 | 2.3 | -3.0 | 3.9 | 3.5 | 5.9
O=C(O)c1ccc(N=Nc2c(O)[nH]c3ccccc23)cc1 | -7.6 | 29.1* | -1.0 | -8.8 | 7.0 | 50.6*
CN(C)CCN(C(=O)/C=C/c1cccs1)c1nc2c(F)cc(F)cc2s1 | 17.3* | nt | -3.4 | -8.0 | 13.7 | nt
